Results: ChEMBL document CHEMBL5257039, “Modulation of AMPA Receptor Gating by the Anticonvulsant Drug, Perampanel” (ACS Med Chem Lett, 2019)
Calls of active or inactive are those of the source. The rule behind the calls is not given here.

Legend:
Type in all cases: cell-based
Glutamate receptor 3 [1] = biological target: T1, Glutamate receptor 3 (Homo sapiens, UniProt P42263); assay: Blockade of whole cell current in GluA3i-G (unknown origin) transfected in HEK293 cells assessed as opening of conductance level O4 measured at -60 mV in presence of glutamate at 2 uM by whole cell patch clamp assay
T1 sequence (P42263 whole entry): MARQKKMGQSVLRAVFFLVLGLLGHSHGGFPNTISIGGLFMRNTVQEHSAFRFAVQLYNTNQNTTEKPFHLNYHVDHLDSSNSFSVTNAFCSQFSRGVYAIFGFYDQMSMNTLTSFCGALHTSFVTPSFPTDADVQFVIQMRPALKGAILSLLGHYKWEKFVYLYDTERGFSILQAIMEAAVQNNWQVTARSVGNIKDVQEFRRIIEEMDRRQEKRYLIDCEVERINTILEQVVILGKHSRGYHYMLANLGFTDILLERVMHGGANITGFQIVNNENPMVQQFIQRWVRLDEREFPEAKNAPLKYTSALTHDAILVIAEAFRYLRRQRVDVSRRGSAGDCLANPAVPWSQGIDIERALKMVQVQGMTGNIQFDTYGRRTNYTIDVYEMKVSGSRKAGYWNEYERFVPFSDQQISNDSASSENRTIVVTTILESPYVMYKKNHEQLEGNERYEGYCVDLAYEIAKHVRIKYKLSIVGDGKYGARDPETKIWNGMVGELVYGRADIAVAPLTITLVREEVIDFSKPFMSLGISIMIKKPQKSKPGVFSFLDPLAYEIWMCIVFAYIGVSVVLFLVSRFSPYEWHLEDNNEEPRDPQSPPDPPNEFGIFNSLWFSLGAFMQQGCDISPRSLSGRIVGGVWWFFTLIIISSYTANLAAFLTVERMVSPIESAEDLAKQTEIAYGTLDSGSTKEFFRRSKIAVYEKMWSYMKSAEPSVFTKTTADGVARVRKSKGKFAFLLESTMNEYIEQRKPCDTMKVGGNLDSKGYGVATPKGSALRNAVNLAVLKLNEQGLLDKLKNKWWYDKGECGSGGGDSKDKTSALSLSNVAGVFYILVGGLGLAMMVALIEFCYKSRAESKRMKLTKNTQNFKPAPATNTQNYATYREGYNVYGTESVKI
How it was run: (§1)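 Single homomeric GluA3i-G channels (flip, G at R/G editing site) were recorded cell-attached for 10–45 min in 5 mM L-glutamate plus 150–200 μM cyclothiazide to block desensitization. Inhibitor at 1 or 2 μM was coapplied with glutamate, and analysis used the steady-state segment. Amplitudes were fitted to closed and O1–O4 conductance levels. Fractional occupancy per level is reported as mean ± SD over 2–3 patches.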

Glutamate receptor 3 [2] = biological target: T1, Glutamate receptor 3; assay: Blockade of whole cell current in GluA3i-G (unknown origin) transfected in HEK293 cells assessed as opening of conductance level O3 measured at -60 mV in presence of glutamate at 1 uM by whole cell patch clamp assay; how it was run: as §1
Glutamate receptor 3 [3] = biological target: T1, Glutamate receptor 3; assay: Blockade of whole cell current in GluA3i-G (unknown origin) transfected in HEK293 cells assessed as fractional occupancy at level O3 by measuring ratio at -60 mV in presence of glutamate at 2 uM by whole cell patch clamp assay (RVB = 0.44 +/- 0.14); settings: filed as negative allosteric modulator; how it was run: as §1
Glutamate receptor 3 [4] = biological target: T1, Glutamate receptor 3; assay: Blockade of whole cell current in GluA3i-G (unknown origin) transfected in HEK293 cells assessed as fractional occupancy at level C by measuring ratio at -60 mV in presence of glutamate at 1 uM by whole cell patch clamp assay (RVB = 0.037 +/- 0.010); settings: filed as negative allosteric modulator; how it was run: as §1
Glutamate receptor 3 [5] = biological target: T1, Glutamate receptor 3; assay: Blockade of whole cell current in GluA3i-G (unknown origin) transfected in HEK293 cells assessed as fractional occupancy at level O1 by measuring ratio at -60 mV in presence of glutamate at 2 uM by whole cell patch clamp assay (RVB = 0.16 +/- 0.059); settings: filed as negative allosteric modulator; how it was run: as §1
Glutamate receptor 3 [6] = biological target: T1, Glutamate receptor 3; assay: Blockade of whole cell current in GluA3i-G (unknown origin) transfected in HEK293 cells assessed as fractional occupancy at level O2 by measuring ratio at -60 mV in presence of glutamate at 2 uM by whole cell patch clamp assay (RVB = 0.23 +/- 0.051); settings: filed as negative allosteric modulator; how it was run: as §1
Glutamate receptor 3 [7] = biological target: T1, Glutamate receptor 3; assay: Blockade of whole cell current in GluA3i-G (unknown origin) transfected in HEK293 cells assessed as opening of conductance level O4 measured at -60 mV in presence of glutamate at 1 uM by whole cell patch clamp assay; how it was run: as §1
Glutamate receptor 3 [8] = biological target: T1, Glutamate receptor 3; assay: Blockade of whole cell current in GluA3i-G (unknown origin) transfected in HEK293 cells assessed as fractional occupancy at level O1 by measuring ratio at -60 mV in presence of glutamate at 1 uM by whole cell patch clamp assay (RVB = 0.16 +/- 0.059); settings: filed as negative allosteric modulator; how it was run: as §1
Glutamate receptor 3 [9] = biological target: T1, Glutamate receptor 3; assay: Blockade of whole cell current in GluA3i-G (unknown origin) transfected in HEK293 cells measured at -60 mV in presence of glutamate by whole cell patch clamp assay
How it was run: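 Whole-cell GluA3 currents were recorded at Vh −60 mV. Glutamate was applied first, then coapplied with inhibitor. Steady-state responses were normalized to currents in 5 mM glutamate in each of 19 cells, with 3–10 cells per concentration. The concentration–effect curve was fitted assuming simple inhibition.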

Glutamate receptor 3 [10] = biological target: T1, Glutamate receptor 3; assay: Blockade of whole cell current in GluA3i-G (unknown origin) transfected in HEK293 cells assessed as opening of conductance level O1 measured at -60 mV in presence of glutamate at 1 uM by whole cell patch clamp assay; settings: filed as negative allosteric modulator; how it was run: as §1
Glutamate receptor 3 [11] = biological target: T1, Glutamate receptor 3; assay: Blockade of whole cell current in GluA3i-G (unknown origin) transfected in HEK293 cells assessed as fractional occupancy at level O2 by measuring ratio at -60 mV in presence of glutamate at 1 uM by whole cell patch clamp assay (RVB = 0.23 +/- 0.051); settings: filed as negative allosteric modulator; how it was run: as §1
Glutamate receptor 3 [12] = biological target: T1, Glutamate receptor 3; assay: Blockade of whole cell current in GluA3i-G (unknown origin) transfected in HEK293 cells assessed as fractional occupancy at level O4 by measuring ratio at -60 mV in presence of glutamate at 1 uM by whole cell patch clamp assay (RVB = 0.14 +/- 0.050); settings: filed as negative allosteric modulator; how it was run: as §1
Glutamate receptor 3 [13] = biological target: T1, Glutamate receptor 3; assay: Blockade of whole cell current in GluA3i-G (unknown origin) transfected in HEK293 cells assessed as fractional occupancy at level C by measuring ratio at -60 mV in presence of glutamate at 2 uM by whole cell patch clamp assay (RVB = 0.037 +/- 0.010); settings: filed as negative allosteric modulator; how it was run: as §1
Glutamate receptor 3 [14] = biological target: T1, Glutamate receptor 3; assay: Blockade of whole cell current in GluA3i-G (unknown origin) transfected in HEK293 cells assessed as opening of conductance level O1 measured at -60 mV in presence of glutamate at 2 uM by whole cell patch clamp assay; settings: filed as negative allosteric modulator; how it was run: as §1
Glutamate receptor 3 [15] = biological target: T1, Glutamate receptor 3; assay: Blockade of whole cell current in GluA3i-G (unknown origin) transfected in HEK293 cells assessed as opening of conductance level O3 measured at -60 mV in presence of glutamate at 2 uM by whole cell patch clamp assay; how it was run: as §1
Glutamate receptor 3 [16] = biological target: T1, Glutamate receptor 3; assay: Blockade of whole cell current in GluA3i-G (unknown origin) transfected in HEK293 cells assessed as opening of conductance level O2 measured at -60 mV in presence of glutamate at 2 uM by whole cell patch clamp assay; settings: filed as negative allosteric modulator; how it was run: as §1
Glutamate receptor 3 [17] = biological target: T1, Glutamate receptor 3; assay: Blockade of whole cell current in GluA3i-G (unknown origin) transfected in HEK293 cells assessed as fractional occupancy at level O3 by measuring ratio at -60 mV in presence of glutamate at 1 uM by whole cell patch clamp assay (RVB = 0.44 +/- 0.14); settings: filed as negative allosteric modulator; how it was run: as §1
Glutamate receptor 3 [18] = biological target: T1, Glutamate receptor 3; assay: Blockade of whole cell current in GluA3i-G (unknown origin) transfected in HEK293 cells assessed as opening of conductance level O2 measured at -60 mV in presence of glutamate at 1 uM by whole cell patch clamp assay; settings: filed as negative allosteric modulator; how it was run: as §1

N#Cc1ccccc1-c1cc(-c2ccccn2)cn(-c2ccccc2)c1=O [PERAMPANEL]
Activity (Glutamate receptor 3 [1]): inactive | Activity (Glutamate receptor 3 [2]): inactive | Ratio (Glutamate receptor 3 [3]): 0.015 | Ratio (Glutamate receptor 3 [4]): 0.078 | Ratio (Glutamate receptor 3 [5]): 0.49 | Ratio (Glutamate receptor 3 [6]): 0.25 | Activity (Glutamate receptor 3 [7]): inactive | Ratio (Glutamate receptor 3 [8]): 0.3 | IC50 (Glutamate receptor 3 [9]): 2100 nM | Activity (Glutamate receptor 3 [10]): Active | Ratio (Glutamate receptor 3 [11]): 0.53 | Ratio (Glutamate receptor 3 [12]): 0.001 | Ratio (Glutamate receptor 3 [13]): 0.23 | Activity (Glutamate receptor 3 [14]): Active | Activity (Glutamate receptor 3 [15]): inactive | Activity (Glutamate receptor 3 [16]): Active | Ratio (Glutamate receptor 3 [17]): 0.13 | Activity (Glutamate receptor 3 [18]): Active
